Usually IC50 stands for the concentration needed to halve the response being measured. Higher therefore signals weaker potency.

SMILES strings stand for the structures.

Consider 57 molecules from ChEMBL document CHEMBL1128500, “Diamine and triamine analogs and derivatives as inhibitors of deoxyhypusine synthase: synthesis and biological activity” (J Med Chem, 1995).

Experiment [1] has as its target T1, Deoxyhypusine synthase (Homo sapiens) (UniProt P49366).
T1 sequence (whole entry): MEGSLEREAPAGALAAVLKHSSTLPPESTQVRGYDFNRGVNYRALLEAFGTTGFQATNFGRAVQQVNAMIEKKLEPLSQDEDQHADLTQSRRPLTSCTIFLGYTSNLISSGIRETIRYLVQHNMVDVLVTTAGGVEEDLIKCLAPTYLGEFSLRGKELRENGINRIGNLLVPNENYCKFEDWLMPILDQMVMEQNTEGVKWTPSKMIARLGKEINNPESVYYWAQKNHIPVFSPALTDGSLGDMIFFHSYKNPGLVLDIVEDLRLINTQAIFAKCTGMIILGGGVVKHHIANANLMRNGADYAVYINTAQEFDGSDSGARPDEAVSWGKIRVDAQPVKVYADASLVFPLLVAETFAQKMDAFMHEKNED
As to the kind of experiment: Effect on protein synthesis in CHO cells at concentration 3 uM. Conditions: Cricetulus griseus.

Experiment [2] addresses T1, Deoxyhypusine synthase (Homo sapiens). As to the kind of experiment: Effect on protein synthesis in CHO cells at concentration 10 uM. Conditions: Cricetulus griseus.
Experiment [3] has the same target. As to the kind of experiment: Effect on Hypusine formation in CHO cells at concentration 10 uM. The format is functional, cell-based. Particulars: Cricetulus griseus.
Experiment [4] deals with CHO. As to the kind of experiment: Effect on spermidine uptake in CHO cells at concentration 10 uM. It is filed as functional. A digest of the protocol:
(§1)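 Spermidine uptake in CHO cells: total cellular radioactivity after 18 h growth with 5 μCi/mL [3H]spermidine in presence of compound, reported as percentage of untreated-cell value.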

Experiment [5] deals with T1, Deoxyhypusine synthase (Homo sapiens). The experiment can be described thus: Effect on Hypusine formation in CHO cells at concentration 3 uM. Conditions: Cricetulus griseus. The format is functional, cell-based.
For a further experiment, the target named is T2, Deoxyhypusine synthase (Rattus norvegicus, UniProt Q6AY53).
T2 sequence (Q6AY53 whole entry): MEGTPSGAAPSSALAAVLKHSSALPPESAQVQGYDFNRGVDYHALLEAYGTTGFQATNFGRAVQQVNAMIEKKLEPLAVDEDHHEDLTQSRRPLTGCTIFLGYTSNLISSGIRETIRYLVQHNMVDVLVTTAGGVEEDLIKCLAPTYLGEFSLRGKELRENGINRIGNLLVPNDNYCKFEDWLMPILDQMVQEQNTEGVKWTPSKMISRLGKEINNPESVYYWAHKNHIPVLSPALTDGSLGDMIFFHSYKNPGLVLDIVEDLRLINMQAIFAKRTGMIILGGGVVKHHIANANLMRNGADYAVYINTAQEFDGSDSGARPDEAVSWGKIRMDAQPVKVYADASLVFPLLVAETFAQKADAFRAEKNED
The experiment can be described thus: In vitro IC50 value by measuring the inhibition of deoxyhypusine synthase.

In experiment [6] the test system is CHO. The experiment can be described thus: Effect on spermidine uptake in CHO cells at concentration 3 uM. The format is functional, Cricetulus griseus. A digest of the protocol: as §1
Experiment [7] has as its system CHO. As to the kind of experiment: Growth inhibition was measured against CHO cell line; - indicates >100 uM. It is filed as functional, cell-based. Conditions: Cricetulus griseus. A digest of the protocol:
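CHO cells grown with compound for 72 h; cellular protein measured by bicinchoninic acid method as crude growth estimate (control protein rose ~16-fold over 72 h). Symbol gives compound range halving protein versus control: ++++ <0.5, +++ 0.5-1, ++ >1-10, + >10-100, - >100 μM.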

Experiment [8] concerns CHO. As to the kind of experiment: Effect on hypusine synthesis in CHO cells at concentration 10 uM. It is filed as functional, Cricetulus griseus.

With `NCCCCCCCCNCCCCCCCCN=C(N)N`, the Control in experiment [1] was determined as 20%; in experiment [2] it was 22%; in experiment [3], 27%; in the experiment on CHO [4], 80%; in experiment [5], 36%.
`CCNCCCCCCCNC(=N)N` registered an IC50 at Deoxyhypusine synthase of 9 µM.
Same read-out and setting: next, `NCCCCCNCCCCCN`: over 1000 µM; `N=C(N)CCCCCC(=N)N`: over 1000 µM.
In the case of `N=C(N)NCCCCCCCN`, the Control in experiment [1] is 62%; in [2], 50%; with CHO [6], 100%; in [5] it was 0%. At Deoxyhypusine synthase, this molecule registered a 50% inhibitory concentration (IC50) of 0.03 µM.
`N=C(N)NCCCCNCCCCNC(=N)N`: the Control in experiment [1] was determined as 100%; in experiment [2], 100%; in experiment [3], 100%; in the experiment on CHO [4] it was 85%; in experiment [5], 100%. At Deoxyhypusine synthase, this molecule had a half-inhibitory concentration (IC50) of 3.2 µM.
In turn, `N=C(N)NCCCCCCNCCCCCCN` registered an IC50 against Deoxyhypusine synthase of 74 µM. In other words, the double-digit micromolar range.
The same measure, in the same setting: next, `N=C(N)NCCCCCCCCN`: 0.55 µM.
`NCCCSCCCN`: the Control in [1] stood at 86%; in experiment [2], 81%; in [3], 93%; in the experiment on CHO [4], 100%; in [5], 100%. Further, the IC50 at Deoxyhypusine synthase came out at 83 µM.
`NCCCCSCCCN` gave an IC50 against Deoxyhypusine synthase of 235 µM.
For the molecule `NCCCCCCCCNCCCCCCCCN`, on Deoxyhypusine synthase, the midpoint of inhibition, the IC50, lay at 116 µM. Against the preceding molecule, the IC50 is about 2-fold lower.
The same measure, in the same setting: next, `N=C(N)NCCCCN` [AGMATINE]: 156 µM.
Regarding `CCNCCCCCCCN=C(N)N`, the Control amounted to 34% in [1]; 28% in experiment [2]; 36% in experiment [3]; 95% with CHO [4]; 76% in [5].
Turning to `NCCCOCCCN`, the Control in experiment [1] was found to be 100%; in experiment [2], 85%; in experiment [3], 100%; in the experiment on CHO [4] it was 100%; in experiment [5] it was 100%. Also, the 50% inhibitory concentration (IC50) against Deoxyhypusine synthase amounted to 13 µM.
With `NC(N)=NCCCCN=C(N)N` [ARCAINE], on Deoxyhypusine synthase, the midpoint of inhibition, the IC50, lay at 179 µM.
On Deoxyhypusine synthase, `[H]/N=C(/N)NCCCCCNC(=N)N` displayed an IC50 of 6.8 µM.
The molecule `N=C(N)SCCCCCCCCSC(=N)N` yielded an IC50 on Deoxyhypusine synthase of over 1000 µM.
Regarding `NCCCCNCCCCN`, the Growth inhibition entry in the experiment on CHO [7] was “Not toxic”. Moreover, half-maximal inhibition on Deoxyhypusine synthase (IC50) required 556 µM.
As for `NCCCCCCNCCCCCCN`, the IC50 against Deoxyhypusine synthase is over 1000 µM.
The same measure, in the same setting: next, `N=C(N)NCCCCCCCCNC(=N)N`: 16.1 µM.
As to `N=C(N)NCCCCCCNCCCCCCNC(=N)N`, the Control in [1] was found to be 93%; in experiment [2] it was 87%; in experiment [3], 100%; in the experiment on CHO [4] it was 95%; in experiment [5], 96%. Further, the IC50 against Deoxyhypusine synthase is 40 µM.
In turn, `N=C(N)CCCCCCCCC(=N)N` returned a 50% inhibitory concentration (IC50) at Deoxyhypusine synthase of over 1000 µM.
As to `NCCCNCCCN=C(N)N`, the Control in experiment [1] stood at 77%; in experiment [2] it was 75%; in experiment [3] it was 23%; in the experiment on CHO [4], 34%; in the experiment on CHO [6] it was 76%; in experiment [5] it was 50%.
Regarding `NCCCNCCCN` [NORSPERMIDINE], 41 µM corresponded to half-maximal inhibition at Deoxyhypusine synthase (IC50). That is a double-digit micromolar value.
Still for that read-out and setting: under `N#CCCNCCCCCCCNC(=N)N` stands 96 µM; under `N=C(N)CCCCCCCCCC(=N)N`, over 1000 µM.
For `N=C(N)NCCCOCCCNC(=N)N`, the Control (with CHO [8]; in experiment [1]; in [3]; in the experiment on CHO [4]; in experiment [5]) was 100% in each case. Moreover, on Deoxyhypusine synthase, the midpoint of inhibition, the IC50, lay at 8 µM.
For the molecule `N=C(N)NCCCSCCCNC(=N)N`, the Control in experiment [1] was determined as 100%; in [2] it was 60%; in experiment [3], 74%; with CHO [4] it was 81%; in [5] it was 100%. On Deoxyhypusine synthase, this molecule yielded a half-maximal inhibitory concentration (IC50) of 21 µM.
At Deoxyhypusine synthase, `N=C(N)SCCCCSC(=N)N` gave an IC50 of over 1000 µM.
As for `CCNCCCCCCCN`, in the experiment on CHO [7], the Growth inhibition entry is “Not toxic”. On Deoxyhypusine synthase, this molecule had an IC50 of 275 µM.
At Deoxyhypusine synthase, `NCCCNOCCCN` had an IC50 of 385 µM.
The same measure, in the same setting: under `N=C(N)SCCCCCCCSC(=N)N` stands over 1000 µM.
Still for that read-out and setting: under `N=C(N)NCCCCCCN` stands 132 µM.
Take `N=C(N)NCCCCCCNC(=N)N`: the concentration for half-maximal inhibition (IC50) against Deoxyhypusine synthase was found to be 112 µM.
On to `N=C(N)CCCCCCCC(=N)N`, for which the half-maximal inhibitory concentration (IC50) at Deoxyhypusine synthase is 120 µM.
The molecule `N=C(N)NCCCCSCCCNC(=N)N` registered an IC50 on Deoxyhypusine synthase of 48 µM. Against the preceding molecule, the IC50 is about 2.5-fold lower.
Consider `NCCCCCCNCCCCCCN=C(N)N`, for which the Control in experiment [1] is 45%; in experiment [2] it was 35%; in [3], 48%; with CHO [4] it was 80%; in experiment [5] it was 61%.
As to `N=C(N)NCCCCCCCCNCCCCCCCCN`, it took 13 µM to reach half-maximal inhibition on Deoxyhypusine synthase (IC50).
Take `NCCCCCNCCCCCN=C(N)N`: the Control is 80% in experiment [1], 65% in experiment [2], 92% in [3] and 74% with CHO [4]. This molecule also registered an IC50 against Deoxyhypusine synthase of 100 µM.
`NCCCCCN=C(N)N` showed an IC50 against Deoxyhypusine synthase of 29 µM. This lies in the double-digit micromolar range.
For the molecule `NCCCCNCCCCN=C(N)N`, the Control in [1] came to 88%; in [2], 93%; in experiment [3], 3%; in the experiment on CHO [4], 28%; with CHO [6], 64%; in [5] it was 7%. On Deoxyhypusine synthase, this molecule yielded an IC50 of 0.16 µM.
As for `N=C(N)CCCCCCCCCCC(=N)N`, the IC50 at Deoxyhypusine synthase was over 1000 µM.
Consider `N=C(N)NCCCCCCCNCCCCCCCNC(=N)N`, for which the Control was 88% in experiment [1]; 67% in [2]; 74% in experiment [3]; 95% with CHO [4]; 90% in experiment [5]. In addition, the midpoint of inhibition against Deoxyhypusine synthase, the IC50, lay at 0.08 µM.
`N=C(N)NCCCCCCCCNCCCCCCCCNC(=N)N` [IMINOCTADIENE]: the Control is 100% in experiment [1]; 84% in experiment [2]; 100% in [3]; 95% in the experiment on CHO [4]; 100% in experiment [5]. Besides, inhibition against Deoxyhypusine synthase was half-maximal at 3.5 µM (IC50).
In the case of `N=C(N)NCCCCCNCCCCCNC(=N)N`, the Control amounted to 100% in experiment [1]; 100% in experiment [2]; 100% in experiment [3]; 95% in the experiment on CHO [4]; 100% in [5]. On Deoxyhypusine synthase, this molecule came in with a 50% inhibitory concentration (IC50) of 38 µM.
`N=C(N)NCCCOCCCN` showed an IC50 against Deoxyhypusine synthase of 0.7 µM.
Same read-out and setting: under `N=C(N)NCCCNCCCN` stands 1.2 µM.
The same measure, in the same setting: next, `NCCCCCCCNCCCCCCCN`: 63 µM; `N=C(N)CCCCCCC(=N)N`: over 1000 µM.
Turning to `NCCCSCCCN=C(N)N`, the Control is 40% in experiment [1]; 25% in experiment [2]; 24% in [3]; 100% with CHO [4]; 50% in [5]. Further, at Deoxyhypusine synthase, inhibition was half-maximal at 1.9 µM (IC50).
For `N=C(N)NCCCCCCCNC(=N)N`, it took 3.4 µM to reach half-maximal inhibition at Deoxyhypusine synthase (IC50).
Still for that read-out and setting: next, `N=C(N)SCCCCCCSC(=N)N`: 780 µM; `N=C(N)SCCCCCSC(=N)N`: over 1000 µM.
On to `N=C(N)NCCCNCCCNC(=N)N`, for which the Control in experiment [1] was determined as 80%; in [3], 100%; with CHO [4], 95%; in experiment [5], 98%. Besides, the Growth inhibition entry in the experiment on CHO [7] was “Not toxic”. On Deoxyhypusine synthase, this molecule returned an IC50 of 182 µM.
With `NCCCCCCCNCCCCCCCN=C(N)N`, the Control is 24% in [1]; 20% in experiment [2]; 22% in experiment [3]; 65% in the experiment on CHO [4]; 34% in [5].
In the case of `NCCCOCCCN=C(N)N`, the Control in experiment [1] amounted to 98%; in experiment [2] it was 92%; in [3], 20%; with CHO [4], 95%; in [5], 76%.
On Deoxyhypusine synthase, `N=C(N)NCCCCCCCNCCCCCCCN` yielded an IC50 of 0.3 µM.
